IDE cell activ = activators of human insulin-degrading enzyme in cells; P14735; HEK cells, FAbeta-B cleavage, fluorescence polarization; 0% vehicle, 100% cell-free pure enzyme wells; activation, % at 5.96 µM; actives 0.073% (n = 340,000);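 active = activation above the mean of all tested compounds plus 3 SD, set per screening campaign, cut at about 17% in these data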
Target sequence (P14735 whole entry, looked up): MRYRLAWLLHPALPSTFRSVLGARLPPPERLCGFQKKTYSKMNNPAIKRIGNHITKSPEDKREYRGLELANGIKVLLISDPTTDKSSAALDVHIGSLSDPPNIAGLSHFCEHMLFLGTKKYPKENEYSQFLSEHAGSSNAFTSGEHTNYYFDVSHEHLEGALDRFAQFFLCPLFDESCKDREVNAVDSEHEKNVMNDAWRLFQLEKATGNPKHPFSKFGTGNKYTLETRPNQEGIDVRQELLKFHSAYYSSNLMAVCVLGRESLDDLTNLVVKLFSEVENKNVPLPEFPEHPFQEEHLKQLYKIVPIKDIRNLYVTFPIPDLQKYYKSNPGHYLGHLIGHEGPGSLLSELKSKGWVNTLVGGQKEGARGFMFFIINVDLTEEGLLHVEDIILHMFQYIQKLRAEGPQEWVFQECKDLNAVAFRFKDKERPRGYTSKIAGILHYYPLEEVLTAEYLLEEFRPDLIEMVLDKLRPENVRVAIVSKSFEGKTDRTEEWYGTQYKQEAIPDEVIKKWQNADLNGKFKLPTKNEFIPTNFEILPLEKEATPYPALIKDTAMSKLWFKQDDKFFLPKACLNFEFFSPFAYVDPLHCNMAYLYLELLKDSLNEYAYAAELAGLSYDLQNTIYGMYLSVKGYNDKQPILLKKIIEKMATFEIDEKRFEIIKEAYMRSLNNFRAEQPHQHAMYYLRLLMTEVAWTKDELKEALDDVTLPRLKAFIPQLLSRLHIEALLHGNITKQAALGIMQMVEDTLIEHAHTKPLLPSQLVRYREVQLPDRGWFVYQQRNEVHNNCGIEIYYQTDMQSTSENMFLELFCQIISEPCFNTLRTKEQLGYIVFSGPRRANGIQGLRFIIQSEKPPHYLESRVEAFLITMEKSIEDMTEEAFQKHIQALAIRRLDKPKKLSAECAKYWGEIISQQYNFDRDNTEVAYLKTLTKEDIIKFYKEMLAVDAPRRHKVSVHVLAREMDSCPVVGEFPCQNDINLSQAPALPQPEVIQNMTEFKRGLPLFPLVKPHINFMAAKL
PHOSPHO1 block = blocks human PHOSPHO1 phosphatase activity; actives 1.1% (n = 290,000); recombinant PHOSPHO1, absorbance phosphatase assay; Q8TCT1; inhibition, % at 13.3 µM; AID 1565; in the data active = inhibition above about 60%
procasp7 counter = counter-screen: procaspase-7 (human) activation | recombinant procaspase-7, Ac-DEVD-pNA absorbance 405 nm; D23A/D198A/D206A triple mutant, cannot self-cleave; scale: DMSO 0, 5 µM enzyme 100 | AID 463210 | actives 0.093% (n = 330,000) | activation, % at 8.5 µM | P55210;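 active = percent activation above the screen-wide mean plus 3 SD, cut at about 25% in these data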
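Assay system: Uncleavable procaspase-7 mutant enzyme / Input: 2 µM procaspase-7 mutant as dispensed / Dosing: single nominal 8.5 µM compound dose, 0.8% DMSO final / Timing: 1 h enzyme–compound preincubation and 2 h substrate reaction, both 25 °C / Detection: p-Nitroaniline absorbance at 405 nm, read at 0 and 120 min / Replication: singlicate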
IDE cell inh = inhibitors of human insulin-degrading enzyme in cells | P14735 | HEK cells, FAbetaB cleavage, fluorescence polarization | inhibition, % at 5.59 µM | actives 0.41% (n = 320,000);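 active = percent inhibition above the average of all tested compounds plus 3 SD, set per screening campaign, cut at about 16% in these data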;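 note: IDE supplied by intact live HEK cells; FP after avidin binding of uncleaved biotin substrate so inhibition keeps polarization high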
UBC13 polyUb = inhibitors of human UBC13 polyubiquitin chain formation; P61088; TR-FRET; inhibition, % at 20 µM; actives 0.47% (n = 330,000); AID 485273; in the data active = inhibition above about 45%, passing the limit was not always enough
proCasp3 act = procaspase-3 (human) activation; actives 0.11% (n = 330,000); AID 463141; recombinant procaspase-3 D3A, Ac-DEVD-pNA absorbance 405 nm; P42574; activation, % at 8.5 µM;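 active = activation above the mean of all tested compounds plus 3 SD, cut at about 21% in these data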
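Test system: Procaspase-3 D3A mutant; medium: Zinc-free HEPES/NaCl buffer with 0.01% Triton X-100 at pH 7.4; reagent: DEVD-pNA substrate; doses: one concentration, 8.5 µM nominal, 0.8% DMSO; times: 1 h preincubation plus 2 h reaction at 25 °C; signal: Epi-absorbance at 405 nm of released p-nitroaniline, 0 and 120 min; replicates: singlicate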
procasp7 triplic = counter-screen for procaspase-3 activators: activators of human procaspase-7; AID 488941; 210 tested, under 10 active; activation, % at 8.5 µM; recombinant procaspase-7, Ac-DEVD-pNA absorbance; asp23/198/206-to-Ala mutant, cannot self-cleave; shares compounds with proCasp3 act;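 active = mean activation above a set limit taken from an earlier procaspase-7 screen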
proCasp3 confirm = procaspase-3 (human) activation, confirmed. AID 488954. activation, % at 8.5 µM. actives 10% (n = 210). recombinant PC-3 D3A, Ac-DEVD-pNA absorbance 405 nm; 100% is higher-enzyme control. shares compounds with proCasp3 act;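 active = mean activation above a set limit carried over from the earlier primary screen, cut at about 22% in these data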
Large screens that a line does not name were inactive (follow-up assays come after a bar, where shown). Most compounds without a hit are left out; they make up all but 1.9% or so of the library.

COc1ccc(C2=NC(=O)/C(=C\c3cc(OC)c(OC)c(OC)c3)O2)cc1	proCasp3 act 26.0 (no result: UBC13 polyUb) | procasp7 triplic 26.5 | proCasp3 confirm 32.6
O=C1CC(c2ccc(F)cc2)CC(O)=C1C1NCCc2ccccc21 (stereo unspecified)	none
Cc1c(CC(=O)NCC(=O)N[C@H](Cc2ccccc2)C(=O)O)c(=O)oc2cc(O)ccc12	proCasp3 act 25.2 | procasp7 triplic inactive | proCasp3 confirm inactive
Cc1ccc(S(=O)(=O)c2cc3ccccc3nc2N)cc1	proCasp3 act 23.6 | procasp7 triplic inactive | proCasp3 confirm inactive
CCCCCCn1c(SCCN2CCOCC2)nc2c1c(=O)[nH]c(=O)n2C	none
COc1cccc(CCNC(=O)CCc2nnc(-c3cc(C)oc3C)o2)c1	none
Cc1cc2c3nonc3ccc2n1-c1ccccc1	proCasp3 act 25.1 | procasp7 triplic inactive | proCasp3 confirm inactive
CCOc1ccccc1NC(=O)C1CCN(S(=O)(=O)c2ccc(OC)c(OC)c2)CC1	none
COC(=O)C1=C(NC(=O)c2cccc(OC)c2)CCS1	proCasp3 act 28.6 | procasp7 triplic inactive | proCasp3 confirm inactive
Cc1cc(NC(=O)CSc2nnc(Nc3ccccc3C)s2)no1	none
Cc1sc2ncnc(SCC(=O)Nc3ccc(S(=O)(=O)N4CCOCC4)cc3)c2c1C	proCasp3 act 22.6 (no result: PHOSPHO1 block) | procasp7 triplic inactive | proCasp3 confirm inactive
Cc1ccc2nc(CSc3nc(C)cc(C)c3C#N)[nH]c2c1	proCasp3 act 69.0 | procasp7 triplic inactive | proCasp3 confirm inactive
CCCCCCCCN1[C@@H](CC(=O)O)c2ccc(C(F)(F)F)cc2S1(=O)=O	proCasp3 act 40.1 (no result: PHOSPHO1 block) | procasp7 triplic inactive | proCasp3 confirm inactive
CC(C)CCNC(=O)[C@H](Cc1ccccc1)N1Cc2ccccc2C1=O	none
CCC1CCCCN1CCCNC(=O)Cn1ncn2nc(-c3ccc(OC)cc3)cc2c1=O (stereo unspecified)	none
COc1ccc(C2CC(c3ccccc3C(F)(F)F)=NN2c2ccc(S(N)(=O)=O)cc2)cc1 (stereo unspecified)	proCasp3 act 34.8 (no result: PHOSPHO1 block, IDE cell inh, UBC13 polyUb) | procasp7 triplic inactive | proCasp3 confirm inactive
COCCn1c(C)cc(C(=O)CSc2nc3ccccc3s2)c1C	none
CCN(CC)c1ccc(/C=N/NC(=S)NCc2ccco2)cc1	proCasp3 act 27.4 | procasp7 triplic inactive | proCasp3 confirm 30.9
CCCCn1c(N)c(N(C(=O)CSc2nnnn2-c2ccccc2C)C2CCCC2)c(=O)[nH]c1=O	none (no result: PHOSPHO1 block, procasp7 counter, IDE cell inh, proCasp3 act)
O=C(Cn1nc(CNc2ccc(Cl)cc2)[n+]2c1CCCCC2)c1ccc(Br)cc1	none
COc1cccc(OCCN2CCN(c3ncnc4c3cnn4-c3ccccc3)CC2)c1	proCasp3 act 26.8 | procasp7 triplic inactive | proCasp3 confirm inactive
c1ccc(-c2nc(CSc3nnnn3-c3ccccc3)cs2)cc1	none
CCc1nnc(NC(=O)CSc2nnc(Cc3ccccc3)o2)s1	none
COc1ccccc1NC(=O)C(=O)c1cn(CC(=O)N2CCOCC2)c2ccccc12	proCasp3 act 21.8 | procasp7 triplic inactive | proCasp3 confirm inactive
Cc1c(C#N)c(=O)oc2ccc3ccccc3c12	proCasp3 act 25.8 | procasp7 triplic inactive | proCasp3 confirm inactive
O=C1c2ccccc2S(=O)(=O)c2cc(N3CCc4ccccc4C3)ccc21	none (no result: IDE cell activ, PHOSPHO1 block)
COc1ccccc1N(C(=O)CNC(=O)c1ccco1)C(C(=O)NCC1CCCO1)c1ccccc1 (stereo unspecified)	none
O=C(NC12CC3CC(CC(C3)C1)C2)N(Cc1ccccc1)Cc1ccncc1	proCasp3 act 58.6 | procasp7 triplic inactive | proCasp3 confirm inactive
Cc1c(CCC(=O)NC2CC2)c(=O)oc2cc(O)ccc12	proCasp3 act 22.9 | procasp7 triplic inactive | proCasp3 confirm inactive
CCOC(=O)N1CCN(C(=O)C(=O)Nc2sc3c(c2C(=O)O)CC(C)(C)OC3)CC1	none
Cc1c(C)n2c(SCC(=O)N3CCCCCC3)nnc2[nH]c1=O	proCasp3 act 22.6 (no result: PHOSPHO1 block) | procasp7 triplic inactive | proCasp3 confirm inactive
OC[C@@H]1[C@@H](c2ccc(Cl)cc2)C(c2ccccc2)=NN1c1ccccc1	proCasp3 act 21.8 (no result: PHOSPHO1 block, IDE cell inh, UBC13 polyUb) | procasp7 triplic inactive | proCasp3 confirm inactive
CCCCN(C(=O)CSCC(=O)Nc1cccc(C)c1)c1c(N)n(Cc2ccccc2)c(=O)[nH]c1=O	proCasp3 act 23.7 (no result: PHOSPHO1 block) | procasp7 triplic inactive | proCasp3 confirm inactive
CN1/C(=C\C(=O)CSc2nnc(NCc3ccccc3)s2)C(C)(C)c2ccccc21	none
COc1ccc(OC)c(NC(=O)COc2coc(CN3CCc4ccccc43)cc2=O)c1	none (no result: PHOSPHO1 block)
COc1ccc(C(=O)NCC(=O)OCC(=O)Nc2ncc(Cl)cc2Cl)cc1[N+](=O)[O-]	none (no result: PHOSPHO1 block)
Oc1ccc(N=Cc2ccc(-c3cccs3)s2)cc1	proCasp3 act 35.2 | procasp7 triplic inactive | proCasp3 confirm inactive
CC(OC(=O)c1cc(=O)[nH]c2ccccc12)C(=O)c1ccccc1 (stereo unspecified)	proCasp3 act 22.4 (no result: IDE cell activ) | procasp7 triplic inactive | proCasp3 confirm inactive
CCn1c(N2CCN(S(=O)(=O)c3ccccc3)CC2)nc2ccccc21	none
O=c1[nH]c(N/N=C\c2ccc(F)cc2)nc2ccccc12	proCasp3 act 30.4 | procasp7 triplic inactive | proCasp3 confirm inactive
CC1=C(C(=O)N2CCCC(N3CCN(c4ccccc4F)CC3)C2)OCCO1 (stereo unspecified)	none
COc1ccccc1CNC(=O)CS(=O)Cc1nc(-c2ccccc2C)oc1C (stereo unspecified)	proCasp3 act 73.3 | procasp7 triplic inactive | proCasp3 confirm inactive
CN(C(=O)COC(=O)C1CSC2(C)CCC(=O)N12)c1ccccc1 (stereo unspecified)	none (no result: PHOSPHO1 block)
Cc1cc(C)cc(C(=O)Nc2c3c(nn2C(C)(C)C)CS(=O)(=O)C3)c1	proCasp3 act 21.8 | procasp7 triplic inactive | proCasp3 confirm inactive
CC(C)OC(=O)CSc1ncnc2c1cnn2Cc1ccccc1	proCasp3 act 129.1 | procasp7 triplic inactive | proCasp3 confirm inactive
CN(C)CCCNC(=O)C1(O)c2cc(Br)ccc2NC(=O)N1c1ccc(Cl)cc1 (stereo unspecified)	none (no result: PHOSPHO1 block)
